Screens (PubChem)
Hits are enriched below; roughly 1.8% of the tested compounds scored in any of these assays.
DNMT1 inh: human DNMT1 methyltransferase inhibitors, primary screen, biochemical, molecular beacon, fluorescence, HinP1I cleavage, uHTS; inhibition (reported as % activation of signal), % at 10 µM; 360,000 tested, 0.83% active; AID 588458, 2011; in the data active = inhibition above about 50%
SUMO1-SIM PPI: modulators of SUMO1 protein-protein interactions, primary screen, biochemical, uHTS | SUMO1 binding to a labelled peptide, TR-FRET, 1 h | 360,000 tested, 0.33% active | inhibition, % at 20 µM | Small ubiquitin-related modifier 1 (Homo sapiens), P63165; in the data active = inhibition above about 37%
Target sequence (P63165 whole entry, looked up): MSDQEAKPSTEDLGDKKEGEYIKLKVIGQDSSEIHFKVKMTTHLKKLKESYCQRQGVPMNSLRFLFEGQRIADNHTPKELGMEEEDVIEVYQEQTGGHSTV
STEP block: STEP phosphatase inhibitors, primary screen, biochemical, fluorescence intensity, uHTS. recombinant STEP, OMFP fluorogenic substrate. inhibition, % at 20 µM. Tyrosine-protein phosphatase non-receptor type 5 (Homo sapiens), P54829. AID 588621, 2011. 360,000 tested, 0.25% active;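 active = inhibition at 20 µM, scaled per plate between control wells, above about 37%, limit read from the data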;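 also: 0% = DMSO with enzyme and substrate and 100% = substrate only without enzyme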
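System: STEP phosphatase, cell-free reaction; Buffer or medium: Bis-Tris pH 6.0 buffer with DTT, detergent; Incubation: 20 min at room temperature, dark; Measured by: fluorescence, 480/540 nm.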
Scp1 inh: Scp-1 phosphatase inhibitors, primary screen, biochemical, colorimetric, uHTS. 340,000 tested, 0.88% active. Carboxy-terminal domain RNA polymerase II polypeptide A small phosphatase 1 (Homo …. Recombinant Scp1, phosphopeptide, malachite green phosphate absorbance. inhibition, % at 20 µM;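 active = inhibition above about 50% at 20 µM, limit read from the data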;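 also: plate controls were DMSO wells with enzyme for no effect and wells lacking enzyme for full effect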
Target sequence (Q9GZU7 76-261 limits assumed): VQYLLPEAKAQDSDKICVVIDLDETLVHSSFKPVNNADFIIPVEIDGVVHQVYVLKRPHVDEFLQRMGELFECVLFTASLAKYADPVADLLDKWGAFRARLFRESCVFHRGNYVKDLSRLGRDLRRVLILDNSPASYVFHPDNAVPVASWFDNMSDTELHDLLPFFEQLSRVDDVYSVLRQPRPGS
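Material – SCP-1 phosphatase catalytic domain, residues 76-261 · Buffer or medium – Acidic Tris acetate buffer with magnesium and detergent · Also added – Phospho 17-mer peptide substrate · Compound – single 20 µM dose, 1% DMSO · Times – 45 min room-temperature reaction, 5 min colour, 30 min stabiliser · Technique – Phosphate-binding colour reagent, absorbance read at 630 nm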
LMPTP inh: LMPTP phosphatase inhibitors, primary screen, biochemical, fluorescence intensity, uHTS. Low molecular weight phosphotyrosine protein phosphatase (Homo sapiens), P24666. recombinant LMPTP-A, OMFP fluorogenic substrate. inhibition, % at 20 µM. 360,000 tested, 0.22% active. AID 651560, 2012;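 active = compounds that cut the enzyme signal by at least half of the control window in the single-dose screen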;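 also: plate controls were DMSO wells with enzyme plus substrate for no effect and substrate without enzyme for full effect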
Target sequence (P24666 whole entry, looked up): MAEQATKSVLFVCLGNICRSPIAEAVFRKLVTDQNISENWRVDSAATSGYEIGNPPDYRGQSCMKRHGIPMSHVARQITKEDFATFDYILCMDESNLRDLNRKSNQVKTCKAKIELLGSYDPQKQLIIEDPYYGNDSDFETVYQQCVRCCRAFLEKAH
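Test system: LMPTP-A phosphatase enzyme; input: 0.625 nM LMPTP-A final; reagent: OMFP substrate, 400 µM final; compound dosing: 20 µM single dose, 3% DMSO; incubation: 50 min dark incubation at room temperature; measured by: endpoint fluorescence intensity from OMFP dephosphorylation; measure: % inhibition relative to no-enzyme and uninhibited control wells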
HKDC1 inhibitor: HKDC1 hexokinase inhibitors, primary screen, biochemical, fluorescence, uHTS | 340,000 tested, 0.16% active | Q2TB90 | inhibition, % at 20 µM | AID 493160, 2011 | recombinant HKDC1, G6PDH/diaphorase resazurin coupled fluorescence;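 active = inhibition above about 35% when tested at 20 µM, limit read from the data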;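 also: plate controls were DMSO wells with enzyme for no effect and DMSO wells lacking enzyme for full effect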
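Assay system – recombinant HKDC1 (HK5) hexokinase enzyme, produced in-house · Input – HKDC1 at 5 µg/mL · Reagent – glucose plus 1 mM ATP as hexokinase substrates · Timing – 90 min reaction incubation at room temperature, dark · Measured by – G6PDH/diaphorase-coupled fluorescence, 1 mM NADP, 100 µM resazurin, 525/613 nm · Benchmarks – DMSO-enzyme wells negative, buffer-substituted wells positive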
HKDC1 act conf: HKDC1 hexokinase activators, confirmation, biochemical, single concentration; shares compounds with HKDC1 inhibitor; recombinant HKDC1, G6PDH/diaphorase resazurin fluorescence; active compounds read low; inhibition, % at 20 µM; 740 tested, 14% active;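 active = inhibition at or below a set negative limit, negative inhibition meaning the enzyme was activated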
* marks the source's active call; other numbers are inactive results; · = no result shown.

SMILES	DNMT1 inh	SUMO1-SIM PPI	STEP block	Scp1 inh	LMPTP inh	HKDC1 inhibitor	HKDC1 act conf
CC1=NNC(=O)/C1=C\c1cn(-c2ccccc2)nc1-c1ccc(Cl)cc1	0.7	1.5	-1.8	5.5	-0.3	37.2*	1.8
O=C(Nc1ccc(Cl)cc1Cl)c1ccc(Br)o1	0.8	0.1	-2.4	-13.9	1.7	-5.5	·
Cc1c(NC(=O)CCCCCN2C(=O)c3ccccc3C2=O)c(=O)n(-c2ccccc2)n1C	2.4	-5.5	0.6	-10.1	-1.1	-4.3	·
Cc1cccc(NC(=O)CSc2ccc(-c3ccco3)nn2)c1	-10.5	-4.9	-1.4	-3.9	-0.1	0.1	·
CCOC(=O)C1=C(N)Oc2c(oc(CO)cc2=O)C1c1ccc(F)cc1 (stereo not drawn)	2.7	-3.4	-1.3	2.6	0.4	-1.6	·
COC(=O)c1sc(NC(=O)/C=C/c2ccc(C)cc2)nc1C	-5.8	-3.4	-0.8	-3.9	16.0	-6.9	·
CCOC(=O)N1CCN(C(=O)C2CCN(C(=O)c3ccccc3C)CC2)CC1	17.5	5.1	-1.0	19.8	1.1	-0.4	·
CCOC(=O)c1cccc(C(=O)Nc2nc3ccc(OC)cc3s2)n1	0.3	0.2	-2.0	-1.4	0.9	0.5	·
O=C(CCN1C(=O)/C(=C/c2ccccc2)SC1=S)Nc1cccnc1	-1.5	-12.2	2.7	-2.3	1.9	4.4	·
O=C1c2ccccc2C(c2nnnn2C2CCCCC2)N1CCc1ccc(O)cc1 (stereo not drawn)	·	0.7	·	·	-1.4	·	·
COc1ccc(C2=CC3=C(Br)C(=O)C(C)(OC(=O)C4CCCC4)C(=O)C3=CO2)cc1 (stereo not drawn)	8.7	55.6*	1.0	4.4	0.3	52.8*	-18.1
O=C(O)c1cccc(S(=O)(=O)Nc2ccc(-c3ccccc3)cc2)c1	4.2	6.4	9.0	-1.1	-0.7	3.5	·
O=C1C(Nc2ccc(O)cc2)=C/C(=N/S(=O)(=O)c2cccs2)c2ccccc21	67.3*	52.1*	1.5	-8.4	10.1	59.8*	56.9
NC(=O)C1(N2CCCCC2)CCN(c2nc(-c3ccccc3)cs2)CC1	-4.1	-6.8	0.7	-4.8	1.0	-2.2	·
Cc1ccc(S(=O)(=O)N2CCN(C(C)CC(=O)O)CC2)cc1 (stereo not drawn)	-1.2	2.4	-1.3	-3.4	-0.8	-13.1	·
O=C(O)c1cc(NC(=O)c2cccc(N3C(=O)c4ccccc4C3=O)c2)cc(C(=O)O)c1	1.4	-5.0	-1.3	-6.7	-2.0	-6.1	·
CC1CCN(C(=O)COC(=O)c2ccc3c(c2)OCO3)CC1	3.6	1.0	1.0	-1.7	0.3	1.9	·
Cc1cc(C)nc(/N=c2/ssnc2Cl)c1	-13.9	20.3	4.8	-3.6	78.8*	-136.6	-84.2*
CCc1c(C)c(C#N)c2nc3ccccc3n2c1NC	1.7	-19.6	-1.0	12.2	3.2	-65.6	-43.3*
CCC(OC(=O)c1nsc(Cl)c1Cl)C(=O)NC(C)(C)CC (stereo not drawn)	0.3	-3.6	2.5	-4.4	-0.6	-9.1	·
Cc1ccc2c(c1C)-c1c(ccc(C)c1C)C(=O)C2=O	95.3*	48.8*	4.6	-16.2	7.6	38.0*	11.6
Fc1cccc(CN2CCC(Cc3ccccc3)CC2)c1	1.6	1.3	2.2	-10.3	-1.2	-0.4	·
NS(=O)(=O)c1ccc(NC(=O)CSc2cn[nH]n2)cc1	4.4	-4.3	0.3	-1.2	-2.0	2.4	·
CC1(C)Cc2ccccc2C2=NNC(=O)C2=N1	9.3	-10.5	2.1	3.2	2.0	53.0*	36.9
COc1ccc(/C=N/NC(=O)CCCOc2ccc(Cl)cc2Cl)cc1[N+](=O)[O-]	-15.3	-1.7	1.3	-4.4	3.5	2.6	·
